Screening data deposited in PubChem BioAssay by several laboratories.
Compounds with a hit are over-represented: about 2.5% of the library has one in this group of screens.
TRPC6 inh: blocks the mouse TRPC6 cation channel; HEK293-TRPC6, membrane potential dye, ACh-evoked depolarization; stronger effect = lower value; Q61143; AID 2553; B-score at 10 µM; hit rate 1.1% among 310,000;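 active means B-score under library mean minus 3 SD, initial fluorescence not abnormally high, positive integrated signal ratio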;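 further: B-score derived from integrated fluorescence ratio over the kinetic read; more negative B-score means stronger inhibition of depolarization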
Target sequence (Q61143 whole entry, looked up): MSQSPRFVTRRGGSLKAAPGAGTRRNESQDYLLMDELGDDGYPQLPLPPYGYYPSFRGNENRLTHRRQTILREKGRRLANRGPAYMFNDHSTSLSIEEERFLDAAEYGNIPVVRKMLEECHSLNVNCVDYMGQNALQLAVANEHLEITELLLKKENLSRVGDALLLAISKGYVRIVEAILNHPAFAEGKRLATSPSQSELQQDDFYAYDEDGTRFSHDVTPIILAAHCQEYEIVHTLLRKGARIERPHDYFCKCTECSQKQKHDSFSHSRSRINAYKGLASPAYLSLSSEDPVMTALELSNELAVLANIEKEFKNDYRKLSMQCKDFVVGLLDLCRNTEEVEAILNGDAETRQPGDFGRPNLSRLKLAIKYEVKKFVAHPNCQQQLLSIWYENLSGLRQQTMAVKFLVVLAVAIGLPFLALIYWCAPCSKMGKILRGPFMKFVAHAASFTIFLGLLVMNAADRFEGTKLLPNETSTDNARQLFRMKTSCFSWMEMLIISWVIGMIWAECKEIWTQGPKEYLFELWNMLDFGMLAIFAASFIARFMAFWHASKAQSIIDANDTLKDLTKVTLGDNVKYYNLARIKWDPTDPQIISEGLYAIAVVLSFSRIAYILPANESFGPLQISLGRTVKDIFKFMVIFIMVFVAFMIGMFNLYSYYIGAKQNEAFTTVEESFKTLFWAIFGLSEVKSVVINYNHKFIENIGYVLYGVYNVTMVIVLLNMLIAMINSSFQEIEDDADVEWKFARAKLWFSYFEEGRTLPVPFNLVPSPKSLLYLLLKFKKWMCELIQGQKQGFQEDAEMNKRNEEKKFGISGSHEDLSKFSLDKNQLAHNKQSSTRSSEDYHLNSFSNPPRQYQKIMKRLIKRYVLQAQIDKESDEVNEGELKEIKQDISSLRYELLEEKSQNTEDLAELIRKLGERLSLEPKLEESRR
TRPC4 PAM: allosterically enhances the mouse TRPC4 cation channel | Q9QUQ5 | HEK293 TRPC4beta/mu-opioid, DAMGO EC20, Fluo-4 Ca2+ flux; stronger effect = higher value | B-score at 10 µM | hit rate 0.42% among 310,000;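 active means B-score of calcium response area above 5 SD of library B-scores, with initial fluorescence ratio within 5 SD of library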;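 further: B-score of integrated fluorescence ratio over time as area under calcium response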
TRPC4 act: opens the mouse TRPC4 cation channel. Q9QUQ5. HEK293 TRPC4beta/mu-opioid, Fluo4 calcium fluorescence; stronger effect = higher value. B-score at 10 µM. hit rate 0.49% among 310,000;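 active means B-score above 5 SD of library B-scores, and initial fluorescence ratio not above library mean plus 5 SD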;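 further: positive B-score marks a calcium rise read as TRPC4 activation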
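Incubation: 45 min room-temperature Fluo4 loading, 110 s read / System: HEK293 cells stably co-expressing mouse TRPC4beta and mu-opioid receptor / Signal: Fluo4 fluorescence, kinetic / Control set: buffer (low) and maximal DAMGO (high) / Measure: integrated baseline-normalised fluorescence ratio, converted to per-well B score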
Platelet DG rel: modulates dense granule release in human platelets; human platelet-rich plasma, SFLLRN dense granule ATP release, luminescence; inhibition, %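 (compounds screened at 7.5 µM in platelet-rich plasma)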; hit rate 0.22% among 300,000;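 active means mean replicate score, as percent of positive control, at or above 50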
TRPC6 act: mouse TRPC6 channel activation | HEK293-TRPC6 membrane potential dye fluorescence; stronger effect = higher value | B-score at 10 µM | hit rate 0.13% among 310,000 | AID 2550;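 active means B-score of the integrated fluorescence ratio above library mean plus 3 SD, and starting fluorescence ratio within library mean plus 5 SD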;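 further: higher score means more depolarization so channel activation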
TRPC4 inh: inhibitors of mouse TRPC4 channel; Q9QUQ5; HEK293 TRPC4beta/mu-opioid, DAMGO-evoked Fluo4 calcium flux; stronger effect = lower value; B-score at 10 µM; hit rate 0.39% among 300,000; AID 2247;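 active means B-score over 3 SD under the library average, no early fluorescence shift, positive overall ratio signal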
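System: stable TRPC4beta/mu-opioid receptor HEK293 cells; Dosing: single-point compound dosing; Measured by: Fluo4 Ca2+ flux fluorescence; Read-out basis: per-well B score of integrated baseline-normalized Fluo4 ratio.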
Active calls of the source: *.

`COc1ccc(N2C(=O)CCC(C(=O)NCCCN3CCC(C)CC3)C2c2ccc(OC)c(OC)c2)cc1` (configuration not stated) gave TRPC6 inh inactive, TRPC4 PAM inactive, TRPC4 act inactive, Platelet DG rel -18.1, TRPC6 act inactive and TRPC4 inh inactive.
OCCNCc1cccc(OCc2ccc(Cl)cc2)c1 was read as TRPC6 inh inactive, TRPC4 PAM inactive, TRPC4 act inactive, Platelet DG rel -0.7, TRPC6 act inactive and TRPC4 inh inactive.
Screening CCCCCCN1C=C/C(=C\C=C(C#N)C#N)c2ccccc21 returned TRPC6 inh inactive, TRPC4 PAM inactive, TRPC4 act inactive, Platelet DG rel 25.4, TRPC6 act inactive and TRPC4 inh inactive.
Oc1ccc(C(c2nnnn2CCc2ccccc2)N2CCN(c3nc4ccccc4s3)CC2)cc1 (configuration not stated) was read as TRPC6 inh inactive, TRPC4 PAM inactive, TRPC4 act 77*, Platelet DG rel -1.4, TRPC6 act inactive and TRPC4 inh inactive.
CC(C)c1ccc(NC(=O)C2C3C=CC4(O3)C2C(=O)N(CCCN2CCCCC2)C4C(=O)NC2CCCCC2)cc1 (configuration not stated) was read as TRPC6 inh inactive, TRPC4 PAM inactive, TRPC4 act 66*, Platelet DG rel -1.1, TRPC6 act inactive and TRPC4 inh -6*.
Cc1cc(C(=O)N/N=C\c2cc(C(C)(C)C)ccc2O)n[nH]1 was read as TRPC6 inh inactive, TRPC4 PAM inactive, TRPC4 act inactive, Platelet DG rel -4.6, TRPC6 act inactive and TRPC4 inh -6*.
For Clc1ccc(OCCn2ccnc2)cc1Cl the results were TRPC6 inh inactive, TRPC4 PAM 14*, TRPC4 act 57*, Platelet DG rel -2.8, TRPC6 act inactive and TRPC4 inh inactive.
`COc1ccc(CN2CCCCCC2)cc1Br` gave TRPC6 inh inactive, TRPC4 PAM inactive, TRPC4 act inactive, Platelet DG rel 3.6, TRPC6 act inactive and TRPC4 inh inactive.
Screening O=C(NC1CCCC1)c1cc2ccccc2o1 returned TRPC6 inh inactive, TRPC4 PAM 20*, TRPC4 act inactive, Platelet DG rel 3.0, TRPC6 act inactive and TRPC4 inh inactive.
O=S(=O)(c1ccc(NCc2ccccc2)cc1)N1CCOCC1 was read as TRPC6 inh inactive, TRPC4 PAM inactive, TRPC4 act inactive, Platelet DG rel 4.7, TRPC6 act inactive and TRPC4 inh inactive.
COC(=O)c1sc(NC(=O)c2ccoc2C)nc1C was read as TRPC6 inh inactive, TRPC4 PAM inactive, TRPC4 act inactive, Platelet DG rel 57.2*, TRPC6 act inactive and TRPC4 inh inactive.
For CCCCN1C(=O)C(=O)N(CC(=O)Nc2ccccc2C(=O)OCC)C1=O the results were TRPC6 inh inactive, TRPC4 PAM inactive, TRPC4 act inactive, Platelet DG rel -17.7, TRPC6 act inactive and TRPC4 inh inactive.
`CN(C)CCN1C(=O)C2C(C(=O)Nc3cc(Cl)cc(Cl)c3)C3C=CC2(O3)C1C(=O)NC1CCCCC1` (configuration not stated) gave TRPC6 inh inactive, TRPC4 PAM inactive, TRPC4 act inactive, Platelet DG rel 1.8, TRPC6 act inactive and TRPC4 inh -7*.
Screening Cc1ccc(NC(=O)c2cc(S(=O)(=O)N3CCOCC3)cn2C)c(C)c1 returned TRPC6 inh inactive, TRPC4 PAM inactive, TRPC4 act inactive, Platelet DG rel 40.9, TRPC6 act inactive and TRPC4 inh inactive.
CCn1c(C)[n+](Cc2ccccc2)c2ccc(Cl)cc21 was read as TRPC6 inh inactive, TRPC4 PAM inactive, TRPC4 act inactive, Platelet DG rel -0.3, TRPC6 act inactive and TRPC4 inh inactive.
Screening CCN(CC)CCN1C(=O)C2C(C(=O)Nc3ccc(C(C)C)cc3)C3C=CC2(O3)C1C(=O)NC1CCCCC1 (configuration not stated) returned TRPC6 inh inactive, TRPC4 PAM inactive, TRPC4 act 63*, Platelet DG rel -1.5, TRPC6 act inactive and TRPC4 inh -6*.
CCCSc1nnc(NC(=O)c2sc3nc(-c4cccs4)ccc3c2N)s1 was read as TRPC6 inh inactive, TRPC4 PAM inactive, TRPC4 act inactive, Platelet DG rel -0.5, TRPC6 act inactive and TRPC4 inh inactive.
Screening O=C(CC1C(=O)NCCN1CC1CCCCC1)NCCc1ccc(F)cc1 (configuration not stated) returned TRPC6 inh inactive, TRPC4 PAM inactive, TRPC4 act 51*, Platelet DG rel 5.7, TRPC6 act inactive and TRPC4 inh inactive.
O=C(CC1C(=O)NCCN1Cc1ccccc1C(F)(F)F)NCCc1ccccn1 (configuration not stated) was read as TRPC6 inh inactive, TRPC4 PAM inactive, TRPC4 act 116*, Platelet DG rel 4.7, TRPC6 act inactive and TRPC4 inh inactive.
COc1ccc2[nH]c3c(c2c1)CCNC3c1ccc([N+](=O)[O-])o1 (configuration not stated) was read as TRPC6 inh inactive, TRPC4 PAM inactive, TRPC4 act inactive, Platelet DG rel 5.2, TRPC6 act inactive and TRPC4 inh inactive.
`Cc1ccc(Cl)c(OCCN2CCCC(C)C2)c1` (configuration not stated) gave TRPC6 inh inactive, TRPC4 PAM 34*, TRPC4 act inactive, Platelet DG rel -6.4, TRPC6 act inactive and TRPC4 inh inactive.
For Cn1c2ccccc2c(=O)c2c(=O)n(-c3ccccc3)c(-c3ccc(C(C)(C)C)cc3)nc21 the results were TRPC6 inh inactive, TRPC4 PAM 21*, TRPC4 act inactive, Platelet DG rel 3.1, TRPC6 act inactive and TRPC4 inh inactive.
`Cn1c(=O)c2c(nc(CN3CCN(C(c4ccccc4)c4ccccc4)CC3)n2CCCO)n(C)c1=O` gave TRPC6 inh inactive, TRPC4 PAM 13*, TRPC4 act inactive, Platelet DG rel 6.5, TRPC6 act inactive and TRPC4 inh inactive.
Screening OCC1(Cc2ccc(Cl)cc2)CCN(Cc2ccc(Oc3ncccn3)cc2)CC1 returned TRPC6 inh inactive, TRPC4 PAM inactive, TRPC4 act inactive, Platelet DG rel 6.3, TRPC6 act inactive and TRPC4 inh inactive.
`c1ccc(-c2nnc3n2-c2ccccc2SC3)cc1` gave TRPC6 inh inactive, TRPC4 PAM inactive, TRPC4 act inactive, Platelet DG rel -17.6, TRPC6 act inactive and TRPC4 inh inactive.
For Cc1cc(=O)n2nc(N3CCC(C(=O)NCc4ccc(Cl)cc4)CC3)sc2n1 the results were TRPC6 inh inactive, TRPC4 PAM inactive, TRPC4 act inactive, Platelet DG rel -3.0, TRPC6 act inactive and TRPC4 inh inactive.
